Experimental findings from ChEMBL document CHEMBL4219195, “Discovery of a quinoline-based phenyl sulfone derivative as an antitrypanosomal agent” (Bioorg Med Chem Lett, 2018) are described below.

One assay concerns HepG2. Description: Cytotoxicity against human HepG2 cells assessed as decrease in cell viability after 72 hrs by MTT assay. The assay is classed as cell-based. Conditions: HepG2, 72 h. In outline: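 HepG2 cells kept in DMEM:F12 with 10% FBS, pen/strep and 0.0125% Tween 80 at 37°C, 5% CO2. Cells trypsinized, seeded at 5 × 10⁵ cells/mL and left ~24 h, then given compounds in DMSO for 72 h. Medium replaced with MTT-containing medium for 1.5 h; formazan dissolved in DMSO; A550. Triplicates. Controls: 10% SDS, podophyllotoxin.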
(Tetrazolium assays rely on reduction of a dye to a coloured formazan, in cell work by metabolically active cells.)

In assay [1] the test system is Trypanosoma brucei. Description: Antitrypanosomal activity against Trypanosoma brucei 427 bloodstream forms assessed as parasitic growth inhibition after 48 hrs by alamar blue assay. Conditions: Trypanosoma brucei, 427, 48 h. The assay is classed as functional, organism-based. In outline:
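Bloodstream forms in supplemented HMI-9 medium (10% FBS, 10% Serum Plus, cysteine, hypoxanthine, β-mercaptoethanol, thymidine, pyruvate, bathocuproinesulfonate, Tween 80), 5 × 10³ cells/well, compound exposure 48 h in DMSO. Alamar blue then added, 4 h at 37°C; fluorescence ex 530/em 590 nm. Triplicates; IC50 from 0.3–50 μM range; suramin positive control.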
(In general: Alamar Blue is a resazurin reagent that responds to reducing activity.)

For assay [2], the target named is Rhodesain (Trypanosoma brucei rhodesiense) (UniProt Q95PM0). The experiment in a line: Inhibition of Trypanosoma brucei rhodesain expressed in Pichia pastoris at 20 uM using Z-phe-Arg-AMC as substrate preincubated for 1 hr followed by substrate addition by fluorescence assay. In outline:
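Enzyme at 0.8 nM final with compound at 20 μM final, 1 h preincubation in 50 mM sodium acetate pH 5.5 with 2 mM DTT and 0.01% Triton X-100. Z-Phe-Arg-AMC (10 μM) then added. Cleavage rate (RFU/sec) read at 25 °C, ex 355/em 460 nm. E-64 (10 μM) served as 100% inhibition control.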

For assay [3], the target named is Procathepsin L (Homo sapiens) (UniProt P07711). The experiment in a line: Inhibition of human liver cathepsin L using Z-phe-Arg-AMC as substrate at 0.1 to 125 uM preincubated for 1 hr followed by substrate addition by fluorescence assay. In outline:
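Human liver CatL at 0.58 nM in 400 mM sodium acetate pH 5.5 with 8 mM DTT, 4 mM EDTA and 0.01% Triton X-100. Enzyme and compound preincubated 1 h, then Z-Phe-Arg-AMC (20 μM) added. AMC fluorescence rate read at ex 355/em 460 nm, 25 °C.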

A further assay addresses Rhodesain (Trypanosoma brucei rhodesiense, UniProt Q95PM0). The experiment in a line: Inhibition of Trypanosoma brucei rhodesain expressed in Pichia pastoris using Z-phe-Arg-AMC as substrate preincubated for 1 hr followed by substrate addition by fluorescence assay. In outline:
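Rhodesain at 0.8 nM final was pre-incubated 1 h with compound at 20 μM final in 50 mM sodium acetate pH 5.5, 2 mM DTT, 0.01% Triton X-100. Then 10 μM Z-Phe-Arg-AMC was added, and cleavage was read as RFU/sec at 25 °C (ex 355/em 460 nm). E-64 (10 μM) defined 100% inhibition.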

Assay [4] addresses Rhodesain (Trypanosoma brucei rhodesiense) (UniProt Q95PM0). The experiment in a line: Inhibition of Trypanosoma brucei rhodesain expressed in Pichia pastoris assessed as rato of Kinact to Ki using Z-phe-Arg-AMC as substrate preincubated for 1 hr followed by substrate additon by fluorescence assay. In outline: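 Time-dependent inactivation study: rhodesain mixed with inhibitor (0, 0.06, 0.12, 0.24, 0.97, 3.9 μM) in assay buffer (50 mM sodium acetate pH 5.5, 2 mM DTT, 0.01% Triton X-100). Aliquots drawn every 10 min, assayed with 10 μM Z-Phe-Arg-AMC, RFU/sec followed 7 min at 25 °C (ex 355/em 460 nm). Analysed by pseudo-first-order inhibition plots.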

Assay [5] concerns Trypanosoma brucei. Description: Antitrypanosomal activity against luciferase expressing Trypanosoma brucei STIB795 bloodstream forms infected in NMRI mouse assessed as parasitic growth inhibition at 50 to 100 mg/kg, ip administered for 4 consecutive days starting at 3 days post infection measured at 24 hrs post dose by live imaging analysis. The assay is classed as functional, organism-based. In outline:
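Groups of four female mice, each inoculated ip with 1 × 10⁴ bloodstream forms. Groups: control, 50 mg/kg/day and 100 mg/kg/day. Dosing ip in water plus 10% DMSO began 3 days post-infection. Parasitemia followed by live imaging. Moribund mice euthanized once parasitemia was detected.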

The pIC50 is −log10 of the IC50, conventionally taken in molar units.

pIC50: −log10 of the molar value. Calls of active or inactive are those of the source. The calls are words filed in the database; no cut-off is given here.

Sequence of Rhodesain (Trypanosoma brucei rhodesiense) (Q95PM0 1-450): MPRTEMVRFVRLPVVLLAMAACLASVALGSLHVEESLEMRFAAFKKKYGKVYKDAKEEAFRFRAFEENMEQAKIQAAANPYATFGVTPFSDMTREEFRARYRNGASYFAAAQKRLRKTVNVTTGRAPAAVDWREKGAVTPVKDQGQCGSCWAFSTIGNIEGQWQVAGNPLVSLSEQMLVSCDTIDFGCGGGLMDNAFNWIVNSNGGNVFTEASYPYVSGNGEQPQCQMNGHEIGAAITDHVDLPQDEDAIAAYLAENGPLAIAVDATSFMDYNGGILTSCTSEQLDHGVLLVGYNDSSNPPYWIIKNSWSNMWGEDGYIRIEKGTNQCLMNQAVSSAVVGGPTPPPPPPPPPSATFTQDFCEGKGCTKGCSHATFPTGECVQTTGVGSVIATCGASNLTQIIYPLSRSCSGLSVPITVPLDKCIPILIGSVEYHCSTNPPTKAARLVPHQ
Sequence of Procathepsin L (Homo sapiens) (P07711 114-333 limits assumed): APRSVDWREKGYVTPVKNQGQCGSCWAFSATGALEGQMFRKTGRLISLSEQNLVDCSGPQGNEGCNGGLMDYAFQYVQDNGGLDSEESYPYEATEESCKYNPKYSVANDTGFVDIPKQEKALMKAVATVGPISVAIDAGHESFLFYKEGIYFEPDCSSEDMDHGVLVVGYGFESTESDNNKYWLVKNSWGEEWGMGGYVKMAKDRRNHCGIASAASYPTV
Sequence of Rhodesain (Q95PM0 whole entry): as the sequence (Q95PM0 1-450) above

On to `O=C(Cc1ccc(OC/C=C/S(=O)(=O)c2ccccc2)cc1)Oc1ccc(Cc2ccccc2)cc1`, for which the pIC50 is below 4.10 in the assay on HepG2 and 5.83 in the assay on Trypanosoma brucei [1]. The inhibition result in assay [2] was “inactive”.

On to `O=C(Cc1ccc(OC/C=C/S(=O)(=O)c2ccccc2)cc1)OC1CCC[C@@H]2CCCC[C@H]12` (some centres not stated), for which the pIC50 in the assay on HepG2 was below 4.70; in the assay with Trypanosoma brucei [1] it was 5.25. The inhibition entry in assay [2] was “inactive”.

`CC1(C)[C@H]2CC=C(CCOC(=O)Cc3ccc(OC/C=C/S(=O)(=O)c4ccccc4)c(Cl)c3)[C@@H]1C2`: the figures for the negative-log IC50 (pIC50) with HepG2 and with Trypanosoma brucei [1] were below 4.10 and 5.52, respectively. For the same compound, in assay [2], the inhibition entry is “inactive”.

On to `O=C(Cc1ccc(OC/C=C/S(=O)(=O)c2ccccc2)cc1)Oc1ccc(C(F)(F)F)cc1`, for which the pIC50 in the assay on HepG2 and in the assay with Trypanosoma brucei [1] was below 4.70 each time. For the same compound, the inhibition result in assay [2] is “inactive”.

Turning to `CC(C)CCC[C@@H](C)[C@H]1CC[C@H]2[C@@H]3CC[C@H]4C[C@@H](OC(=O)Cc5ccc(OC/C=C/S(=O)(=O)c6ccccc6)cc5)CC[C@]4(C)[C@H]3CC[C@]12C`, the negative logarithm of the IC50 (pIC50) in the assay on HepG2 and with Trypanosoma brucei [1] was below 4.70 each time. Further, the inhibition result in assay [2] was “inactive”.

Regarding `CC1=C[C@@H](OC(=O)Cc2ccc(OC/C=C/S(=O)(=O)c3ccccc3)cc2)C2C[C@H]1C2(C)C`, the pIC50 in the assay with HepG2 and in the assay on Trypanosoma brucei [1] was below 4.70 in each case. The inhibition result in assay [2] is “inactive”.

For the compound `O=C(N[C@H](/C=C/S(=O)(=O)c1ccccc1)CCc1ccccc1)c1cccc2cccnc12`, the pIC50 in the assay with HepG2 is below 4.10; with Trypanosoma brucei [1], 5.22; on Rhodesain it was 6.10. Further, the inhibition result in assay [3] was “inactive”. In assay [4], the Ratio worked out at 99 M⁻¹ s⁻¹. The inhibition result in assay [2] is “Active”.

`CC1(C)C2CC[C@]1(C)C(OC(=O)Cc1ccc(OC/C=C/S(=O)(=O)c3ccccc3)cc1)C2` (some centres not stated): the pIC50 in the assay on HepG2 is below 4.70; in the assay on Trypanosoma brucei [1] it was 5.15. Also, the inhibition result in assay [2] was “inactive”.

Consider `O=C(Cc1ccc(OC/C=C/S(=O)(=O)c2ccccc2)cc1)Nc1cccc2cccnc12`, for which the pIC50 with HepG2 is below 4.10; in the assay with Trypanosoma brucei [1] it was 6.12. Besides, the inhibition result in assay [2] is “inactive”. Besides, the outcome with Trypanosoma brucei [5] was inactive.

As for `CC1(C)[C@H]2CC=C(CCOC(=O)Cc3ccc(OC/C=C/S(=O)(=O)c4ccccc4)cc3)[C@@H]1C2`, the pIC50 with HepG2 was below 4.10; in the assay on Trypanosoma brucei [1] it was 5.70. The inhibition result in assay [2] was “inactive”.

For `CC1(C)C2CC[C@]1(C)C(NC(=O)Cc1ccc(OC/C=C/S(=O)(=O)c3ccccc3)cc1)C2` (some centres not stated), the results for the pIC50 in the assay with HepG2 and in the assay on Trypanosoma brucei [1] were below 4.70 and 4.97, respectively. Besides, in assay [2], the inhibition result is “inactive”.

`CCCN1CCC(NC(=O)Cc2ccc(OC/C=C/S(=O)(=O)c3ccccc3)cc2)CC1`: the negative-log IC50 (pIC50) in the assay on HepG2 and with Trypanosoma brucei [1] was below 4.70 each time. The inhibition result in assay [2] was “inactive”.

Turning to `CC(C)c1ccc(OC(=O)Cc2ccc(OC/C=C/S(=O)(=O)c3ccccc3)cc2)cc1`, the pIC50 in the assay on HepG2 and with Trypanosoma brucei [1] was below 4.70 in each case. The inhibition result in assay [2] was “inactive”.

For `C[C@H](OC(=O)Cc1ccc(OC/C=C/S(=O)(=O)c2ccccc2)cc1)c1ccc2ccccc2c1`, the pIC50 in the assay on HepG2 was below 4.70; in the assay with Trypanosoma brucei [1] it was 5.25. In addition, the inhibition result in assay [2] is “inactive”.

For the compound `CN1CCC(NC(=O)Cc2ccc(OC/C=C/S(=O)(=O)c3ccccc3)cc2)CC1`, the pIC50 in the assay with HepG2 and in the assay on Trypanosoma brucei [1] was below 4.70 each time. In addition, in assay [2], the inhibition result is “inactive”.

For the compound `CC1(C)C2CC=C(CCOC(=O)Cc3ccc(OC/C=C/S(=O)(=O)c4ccccc4)cc3F)C1C2` (configuration not stated), the negative logarithm of the IC50 (pIC50) was below 4.70 with HepG2 and 5.15 in the assay with Trypanosoma brucei [1]. For the same compound, the inhibition result in assay [2] was “inactive”.

Regarding `O=C(Cc1ccc(OC/C=C/S(=O)(=O)c2ccccc2)cc1)Oc1ccc(C2CCCC2)cc1`, the values for the negative logarithm of the IC50 (pIC50) in the assay on HepG2 and with Trypanosoma brucei [1] were below 4.70 and 5.22, respectively. For the same compound, in assay [2], the inhibition entry is “inactive”.

For the compound `O=C(Cc1ccc(OC/C=C/S(=O)(=O)c2ccccc2)cc1)Oc1ccc2cc(Br)ccc2c1`, the results for the pIC50 in the assay on HepG2 and in the assay with Trypanosoma brucei [1] were below 4.10 and 5.66, respectively. Besides, the inhibition result in assay [2] is “inactive”.

Consider `O=C(Cc1ccc(OC/C=C/S(=O)(=O)c2ccccc2)cc1)NC12CC3CC(CC(C3)C1)C2`, for which the pIC50 in the assay on HepG2 is below 4.70; in the assay with Trypanosoma brucei [1] it was 4.93. For the same compound, the inhibition result in assay [2] is “inactive”.

Take `Cc1ccc(C(=O)Nc2ccc(S(=O)(=O)O)c3cc(S(=O)(=O)O)cc(S(=O)(=O)O)c23)cc1NC(=O)c1cccc(NC(=O)Nc2cccc(C(=O)Nc3cc(C(=O)Nc4ccc(S(=O)(=O)O)c5cc(S(=O)(=O)O)cc(S(=O)(=O)O)c45)ccc3C)c2)c1` [SURAMIN]: the negative-log IC50 (pIC50) with Trypanosoma brucei [1] is 8.40.

With `COc1cc([C@@H]2c3cc4c(cc3[C@H](O)[C@H]3COC(=O)[C@H]23)OCO4)cc(OC)c1OC` [PODOFILOX], the pIC50 with HepG2 was 8.10.

Regarding `CC1(C)C2CC=C(COC(=O)Cc3ccc(OC/C=C/S(=O)(=O)c4ccccc4)cc3)C1C2` (configuration not stated), the pIC50 in the assay on HepG2 and with Trypanosoma brucei [1] was below 4.70 in each case. Besides, the inhibition entry in assay [2] was “inactive”.

As for `C[C@H](NC(=O)Cc1ccc(OC/C=C/S(=O)(=O)c2ccccc2)cc1)c1ccc2ccccc2c1`, the values for the pIC50 with HepG2 and in the assay on Trypanosoma brucei [1] were below 4.70 and 5.26, respectively. Moreover, in assay [2], the inhibition result was “inactive”.

With `CC1(C)[C@@H]2CC[C@@](C)(C2)[C@@H]1OC(=O)Cc1ccc(OC/C=C/S(=O)(=O)c2ccccc2)cc1`, the pIC50 in the assay with HepG2 was 4.92; with Trypanosoma brucei [1], 5.39. Also, the inhibition result in assay [2] was “inactive”.
